Experiment [1] is described as follows: inhibitors of TNFa-induced NFkB p65 translocation, primary screen, imaging, HUVEC, MLSMR starter and 10KST1 sets (AID 438;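 active means inhibition above 20% together with a positive visual image hit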;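 further: compound added about 3h40 before a 20 min TNFalpha stimulation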;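 on inhibition: signal is the nuclear over cytoplasmic p65 intensity ratio per well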). Conditions: HUVEC TNFa-induced p65 nuclear translocation; cell count: measured here: nuclei count (cytotoxicity indicator), at 2.08 µM; inhibition: at 2 µM, stronger effect = higher value, 0% TNFa-plus-vehicle, 100% no-TNFa wells.
Experiment [2] in a line: inhibitors of mutant huntingtin aggregation, primary screen, imaging, exon1htt(103Q)mCFP cells, high-content imaging (AID 483;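 active means visual image review flags a hit and inhibition of aggregation exceeds 20%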;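 further: compound exposure lasted 3 days before fixation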;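 on nuclei count: percent of the per-plate median nuclei count of sample wells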). The conditions noted are these: exon1htt(103Q)mCFP cell line, aggregate imaging, at 2 µM; inhibition of aggregation: stronger effect = higher value; nuclei count: measured here: cell count, toxicity.
Experiment [3] can be described thus: inhibitors of E-selectin induction by TNFa, primary screen, imaging, HUVEC, immunofluorescence, MLSMR starter and 10KST1 sets (AID 487).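 On inhibition: signal is fraction of cell area covered by stained E-selectin grains.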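 On nuclei count: 100% = median nuclei count of all wells on the same plate.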 Conditions: HUVEC TNFalpha-induced E-selectin immunofluorescence imaging, at 2 µM; inhibition: stronger effect = higher value; nuclei count: measured here: cell number, toxicity.
The target in experiment [4] is Voltage-gated potassium channel subunit beta-2 (Rattus norvegicus) (UniProt P62483). Put plainly: KvBeta enzyme negative modulators, primary screen, biochemical, NADPH fluorescence (AID 622;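 active means fluorescence slope higher than the sample average by over 3 SD, cut at about -0.22 in these data, passing the limit was not always enough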;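 further: slope of raw intensity against log time taken from 70 to 1610 s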). Conditions: recombinant KvBeta, 4-cyanobenzaldehyde reduction, at 10 µM, stronger effect = higher value.
Voltage-gated potassium channel subunit beta-2 (Rattus norvegicus), sequence (P62483 whole entry, looked up): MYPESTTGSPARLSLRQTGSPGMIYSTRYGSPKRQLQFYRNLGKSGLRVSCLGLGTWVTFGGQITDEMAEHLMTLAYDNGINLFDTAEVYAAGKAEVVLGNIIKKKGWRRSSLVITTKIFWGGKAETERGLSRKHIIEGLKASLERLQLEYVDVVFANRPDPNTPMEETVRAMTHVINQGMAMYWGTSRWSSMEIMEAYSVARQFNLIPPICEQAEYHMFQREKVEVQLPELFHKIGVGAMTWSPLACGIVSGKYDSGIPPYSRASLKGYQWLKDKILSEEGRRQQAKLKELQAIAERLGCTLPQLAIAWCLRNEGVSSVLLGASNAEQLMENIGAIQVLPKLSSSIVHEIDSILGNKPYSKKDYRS
The target is the same in experiment [5]. Briefly: KvBeta positive modulators, primary screen, biochemical, NADPH fluorescence (AID 623;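 active means NADPH fluorescence slope more negative than the mean of all samples by about 3 SD, 99.7% confidence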;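 further: fluorescence intensity change per second fitted from 20 to 320 s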). The conditions noted are these: Recombinant KvBeta, NADPH fluorescence decrease slope, 10 min; at 10 µM; stronger effect = lower value.
For experiment [6], the target named is Muscarinic acetylcholine receptor M4 (Homo sapiens) (UniProt P08173). Briefly: compounds altering M4/GIRK thallium flux, either direction, primary screen, M4 allosteric agonist project, cell-based, HEK293 M4/GIRK, BTC-AM (AID 625;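 active means fluorescence slope after compound addition differing from the mean of all tested samples at 99.7% confidence, mostly higher but some lower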;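 further: thallium influx through GIRK channels coupled to M4 in HEK293 cells with BTC-AM dye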). The conditions noted are these: at 10 µM, actives lie on both sides. An outline of the steps: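 System: HEK293 cells with M4 receptor and GIRK channels | Incubation: Cells overnight at 37 °C, BTC-AM loading 1 h, reads 2 min total | Technique: Kinetic BTC-AM fluorescence sampled at 1 Hz, 10 s pre-addition baseline | Measure: Post-addition slope, 15–24 s, of baseline-normalized fluorescence | Control set: Carbachol positive, DMSO negative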
Muscarinic acetylcholine receptor M4 (Homo sapiens), sequence (P08173 whole entry, looked up): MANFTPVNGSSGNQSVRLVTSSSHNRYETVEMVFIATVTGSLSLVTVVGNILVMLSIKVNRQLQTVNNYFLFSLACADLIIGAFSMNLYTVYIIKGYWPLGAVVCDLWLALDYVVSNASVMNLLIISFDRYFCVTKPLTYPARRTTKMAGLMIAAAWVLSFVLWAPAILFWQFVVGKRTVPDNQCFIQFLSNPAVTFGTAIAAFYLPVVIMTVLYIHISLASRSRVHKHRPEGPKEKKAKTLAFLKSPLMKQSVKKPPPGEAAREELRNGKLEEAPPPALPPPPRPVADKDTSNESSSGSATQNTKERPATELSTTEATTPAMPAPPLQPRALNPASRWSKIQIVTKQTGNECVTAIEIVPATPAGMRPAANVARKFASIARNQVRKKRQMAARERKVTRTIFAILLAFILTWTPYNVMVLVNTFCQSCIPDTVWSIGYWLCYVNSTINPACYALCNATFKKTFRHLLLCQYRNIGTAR

Experiment [7] can be described thus: inhibitors of Sendai virus-induced IRF3 signaling, primary screen, TLR/RLR signaling modifier project, cell-based, Sendai virus stimulus, luciferase, 10K MLSCN set (AID 602276;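 active means inhibition at or above 50% at 10 µM; inactive means inhibition below 50%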;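 further: firefly luciferase from ISG56 promoter only with Renilla not read in this screen; 0% = Sendai virus plus DMSO and 100% = medium plus DMSO without virus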). The conditions noted are these: HEK293 RL24 IRF3 luciferase reporter, at 10 µM, stronger effect = higher value.
Experiment [8] can be described thus: inhibitors of poly I:C-induced TLR3 signaling, primary screen, cell-based, poly I:C stimulus, luciferase, 10K MLSCN set (AID 602277;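 active means inhibition of the reporter signal at or above 50%; inactive means inhibition below 50%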). Conditions: HEK293-TLR3 RL24 IRF3 luciferase reporter, at 10 µM, stronger effect = higher value. (In general: In a reporter assay the amount or activity of a reporter protein is the signal.)

Activity calls are given as the source filed them.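 How the source made its calls, unless noted: active means visually confirmed hit in the image check and inhibition above 20%; inconclusive means visually confirmed hit but inhibition not above 20%; inactive means no visual hit in the image check.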

For `COc1ccc(OC)c(NC(=O)CSc2ncccc2C(=O)O)c1`, in experiment [1], the cell count is 409. The inhibition is 0% (inactive) in experiment [1], -120% (inactive) in experiment [3], -1.78% (inactive) in experiment [7] and 9.5% (inactive) in experiment [8]. In addition, the inhibition of aggregation in experiment [2] was -10.4% (inactive). Further, the nuclei count in experiment [2] is 7.1%; in experiment [3] it was 125%. In addition, the fluorescence slope is -0.495 (inactive) in experiment [4] and 0.00462 (inactive) in experiment [6]. Moreover, the NADPH fluorescence slope in experiment [5] was -0.000268 (inactive).

In the case of `Cn1c2c(c(=O)n(C)c1=O)CN(CCCN1CCOCC1)CN2`, the cell count in experiment [1] was 541. Besides, the inhibition in experiment [1] was -5% (inactive); in experiment [3], 41.5% (inactive); in experiment [7] it was 8.17% (inactive); in experiment [8] it was 16.9% (inactive). The inhibition of aggregation in experiment [2] is 9.8% (inactive). The nuclei count in experiment [2] was 115%; in experiment [3], 90.5%. For the same compound, the fluorescence slope in experiment [4] was -0.595 (inactive); in experiment [6], 0.00524 (inactive). For the same compound, the NADPH fluorescence slope in experiment [5] was 2.4e-05 (inactive).

In the case of `COc1ccccc1NC1=C(C)C(=O)CC1`, in experiment [1], the cell count worked out at 537. The inhibition in experiment [1] was 10.5% (inactive); in experiment [3] it was -5.6% (inactive); in experiment [7], 19.4% (inactive); in experiment [8], 34% (inactive). For the same compound, the inhibition of aggregation in experiment [2] is 7.8% (inactive). Moreover, the nuclei count was 88.4% in experiment [2] and 102% in experiment [3]. In addition, the fluorescence slope is -0.246 (inactive) in experiment [4] and 0.00566 (inactive) in experiment [6]. For the same compound, in experiment [5], the NADPH fluorescence slope was -3e-05 (inactive).

As for `COc1ccccc1Nc1nc(N)nc(CSc2nccc(C)n2)n1`, the cell count in experiment [1] amounted to 701. The inhibition in experiment [1] was -8.6% (inactive); in experiment [3], 28.3% (inactive); in experiment [7] it was 11.6% (inactive); in experiment [8] it was 5.69% (inactive). Besides, the inhibition of aggregation in experiment [2] was -9.5% (inactive). The nuclei count in experiment [2] is 99.9%; in experiment [3] it was 112%. The fluorescence slope in experiment [4] is -0.546 (inactive); in experiment [6], 0.00561 (inactive). Besides, the NADPH fluorescence slope in experiment [5] is 4.7e-05 (inactive).

For `CN(C)c1ccc(/C=C/C(O)=C2/C(=O)N(C)C3(C)CC2c2ccccc2O3)cc1` (stereo not drawn), the cell count in experiment [1] turned out to be 356. The inhibition was -0.4% (inactive) in experiment [1], -68% (inactive) in experiment [3], 1.4% (inactive) in experiment [7] and 23.4% (inactive) in experiment [8]. Also, in experiment [2], the inhibition of aggregation was -5.2% (inactive). The nuclei count is 102% in experiment [2] and 115% in experiment [3]. The fluorescence slope in experiment [4] is -0.521 (inactive); in experiment [6], 0.0126 (active). The NADPH fluorescence slope in experiment [5] is -2e-07 (inactive).

For `CCOC(=O)N1CCN(S(=O)(=O)c2cc(C)c(C)cc2C)CC1`, the cell count in experiment [1] is 373. The inhibition in experiment [1] is 2.8% (inactive); in experiment [3], -69.5% (inactive); in experiment [7], 13.4% (inactive); in experiment [8], 20.2% (inactive). Moreover, in experiment [2], the inhibition of aggregation is -7.2% (inactive). Besides, the nuclei count in experiment [2] amounted to 99.3%; in experiment [3], 137%. In addition, the fluorescence slope in experiment [4] was -0.459 (inactive); in experiment [6], 0.00447 (inactive). Further, in experiment [5], the NADPH fluorescence slope was -1.8e-05 (inactive).

Regarding `COc1cc(C)nc(OCCNC(=O)COc2ccc(Cl)cc2C)n1`, in experiment [1], the cell count stood at 705. Also, the inhibition was 23.3% (active) in experiment [1], -53.9% (inactive) in experiment [3], -3.41% (inactive) in experiment [7] and -6.37% (inactive) in experiment [8]. Further, in experiment [2], the inhibition of aggregation was -16% (inactive). Also, the nuclei count in experiment [2] is 109%; in experiment [3], 123%. Further, the figures for the fluorescence slope in experiment [4] and in experiment [6] were -0.499 (inactive) and 0.00677 (inactive), respectively. In experiment [5], the NADPH fluorescence slope is 0.00012 (inactive).

On to `CC(C)(C)n1ncc2c(=O)n(CC(=O)NCc3ccco3)cnc21`, for which the cell count in experiment [1] came to 421. The inhibition in experiment [1] was 4.8% (inactive); in experiment [3], 4.2% (inactive); in experiment [7], -35.6% (inactive); in experiment [8], -92% (inactive). For the same compound, the inhibition of aggregation in experiment [2] was -12.5% (inactive). Further, the nuclei count in experiment [2] was determined as 104%; in experiment [3], 112%. Besides, the fluorescence slope is -0.574 (inactive) in experiment [4] and 0.00566 (inactive) in experiment [6]. Besides, in experiment [5], the NADPH fluorescence slope was 3.5e-06 (inactive).

Take `COc1ccc2nc(NC(=O)CSc3nnc(-c4ccoc4C)n3C)sc2c1`: the cell count in experiment [1] is 392. Besides, the inhibition is 9.9% (inactive) in experiment [1], -28.8% (inactive) in experiment [3], -11.5% (inactive) in experiment [7] and -48.5% (inactive) in experiment [8]. Besides, the inhibition of aggregation in experiment [2] is -2.4% (inactive). The nuclei count is 97.8% in experiment [2] and 104% in experiment [3]. Moreover, the results for the fluorescence slope in experiment [4] and in experiment [6] were -0.563 (inactive) and 0.00441 (inactive), respectively. The NADPH fluorescence slope in experiment [5] was -2.5e-05 (inactive).

`C=CCn1c(SCC(=O)NCC2CCCO2)nnc1C1CCCCC1` (stereo not drawn): the cell count in experiment [1] came to 354. Besides, the inhibition in experiment [1] is -4.5% (inactive); in experiment [3], -33% (inactive); in experiment [7] it was 11.2% (inactive); in experiment [8], 17.5% (inactive). For the same compound, the inhibition of aggregation in experiment [2] is -6% (inactive). Besides, the nuclei count in experiment [2] is 110%; in experiment [3], 113%. In addition, the fluorescence slope in experiment [4] was -0.573 (inactive); in experiment [6], 0.00592 (inactive). Further, the NADPH fluorescence slope in experiment [5] was -2.9e-05 (inactive).

As for `COc1cccc(Nc2nc(=O)[nH]nc2C)c1`, the cell count in experiment [1] was determined as 372. The inhibition in experiment [1] was -0.7% (inactive); in experiment [3], -23.9% (inactive); in experiment [7], 16.9% (inactive); in experiment [8], 22.7% (inactive). The inhibition of aggregation in experiment [2] was -14.2% (inactive). For the same compound, the nuclei count is 106% in experiment [2] and 103% in experiment [3]. Also, the fluorescence slope in experiment [4] is -0.572 (inactive); in experiment [6] it was 0.00575 (inactive). Besides, in experiment [5], the NADPH fluorescence slope was -4.1e-05 (inactive).

Consider `CCc1cc(C)cc(OCCNC(=O)c2ncn[nH]2)c1`, for which, in experiment [1], the cell count was determined as 473. Besides, the inhibition in experiment [1] is 3% (inactive); in experiment [3] it was 31.1% (inactive); in experiment [7], 12% (inactive); in experiment [8], 18.1% (inactive). In experiment [2], the inhibition of aggregation is 3.2% (inactive). The nuclei count in experiment [2] was determined as 93.5%; in experiment [3], 88.4%. Moreover, the figures for the fluorescence slope in experiment [4] and in experiment [6] were -0.592 (inactive) and 0.00585 (inactive), respectively. For the same compound, the NADPH fluorescence slope in experiment [5] is -1.9e-06 (inactive).

With `CCN(CC)C(=O)c1sc(NC(=O)c2ccco2)c(C#N)c1C`, in experiment [1], the cell count is 752. The inhibition in experiment [1] is -1.3% (inactive); in experiment [3] it was 1.3% (inactive); in experiment [7], 11.4% (inactive); in experiment [8], 13.3% (inactive). The inhibition of aggregation in experiment [2] is -26% (inactive). The nuclei count in experiment [2] was 118%; in experiment [3], 117%. Also, the values for the fluorescence slope in experiment [4] and in experiment [6] were -0.586 (inactive) and 0.00573 (inactive), respectively. The NADPH fluorescence slope in experiment [5] was 1.3e-05 (inactive).

A word on the inhibition: it is the drop in the measured response relative to a control, in per cent.

Values taken from PubChem BioAssay.
